EC50 and Ratio data for 17 compounds are collected here from ChEMBL document CHEMBL1122673, “Synthesis of a novel series of (aryloxy)propanolamines: new selective beta 2-blocking agents” (J Med Chem, 1984).

Assay [1] is filed under the species Cavia porcellus. The assay can be described thus: (§1) In vitro evaluation on guinea pig trachea. EC50 which is the molar concentration required to give 50% inhibition of the isoproterenol response (1x10E-6M) was determined. It is filed as functional, organism-based. The essentials: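 Isolated guinea pig tracheal spirals were held at 1.50 g initial tension (resting 0.4–0.6 g) in Tyrode at 37 °C, gassed with O2/CO2 95:5, and contracted with acetylcholine 3 × 10^-6 M. Antagonist was added 15 min before Ach. Isoproterenol 3 × 10^-8 to 3 × 10^-6 M was added at maximal contraction. EC50 came from four points, with ≥4 preparations per group.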

Assay [2] is described as follows: Compound was determined for heart rate with respect to propanol. In kind it is functional. The method, boiled down: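 Urethane-anesthetized animals (1.25 g/kg ip). Carotid blood pressure was recorded, and heart rate was taken from pulse pressure. Three isoproterenol doses (10 µg/kg iv) set the control mean heart-rate rise and diastolic fall. Antagonist was given as four cumulative iv doses, with isoproterenol 10 min after each. The next dose followed return to baseline. Groups of ≥4 animals.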

Assay [3] is filed under the species Cavia porcellus. Described as §1. It is filed as functional. Particulars: read-out: ED50 (the source's name). The essentials:
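Isolated guinea pig tracheal spirals were held at 1.50 g initial tension (resting 0.4–0.6 g) in Tyrode at 37 °C, gassed with O2/CO2 95:5, and contracted with acetylcholine 3 × 10^-6 M. Antagonist was added 15 min before Ach. Isoproterenol 3 × 10^-8 to 3 × 10^-6 M was added at maximal contraction.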

SMILES strings stand for the structures.

With `CC(C)NCC(O)COc1ccc2c(c1)[C@@H]1CCCCC[C@H]21` (some centres undefined), the EC50 in the assay filed under Cavia porcellus [1] is 417 nM. Also, in assay [2], the Ratio is listed as 0.02.

On to `CC(C)NCC(O)COc1cccc2c1[C@@H]1CCCC[C@H]21` (some centres undefined), for which, in the assay listed under Cavia porcellus [1], the EC50 was determined as 70 nM.

As for `CC(C)(C)NCC(O)COc1cccc2c1[C@@H]1CCCCC[C@]21O` (some centres undefined), the EC50 in the assay listed under Cavia porcellus [3] came out at 1.26 nM. For the same compound, in assay [2], the Ratio is on record as 0.42.

`COc1ccc(CCNCC(O)COc2cccc3c2[C@@H]2CCCCC[C@H]32)cc1OC` (some centres undefined) showed an EC50 in the assay listed under Cavia porcellus [1] of 1100 nM.

`CC(C)NCC(O)COc1cccc2c1[C@@H]1CCCCC[C@H]21` (some centres undefined) displayed an EC50 in the assay filed under Cavia porcellus [1] of 2 nM. In assay [2], the Ratio is 0.46.

In the assay listed under Cavia porcellus [1], `CC(C)NCC(O)COc1ccc2c(c1)[C@@H]1CCCC[C@H]21` (some centres undefined) showed an EC50 of 502 nM.

Regarding `CC(C)(C)NCC(O)COc1cccc2c1[C@@H]1CCCCC[C@H]21` (some centres undefined), in the assay listed under Cavia porcellus [1], the EC50 was 45.7 nM. In addition, in assay [2], the Ratio is given as 0.57.

Consider `CCCC(=O)Nc1ccc(OCC(O)CNC(C)C)c2c1[C@H]1CCCCC[C@@H]21` (some centres undefined), for which, in the assay listed under Cavia porcellus [3], the EC50 was 341 nM.

As for `COc1ccc(CCNCC(O)COc2cccc3c2[C@@H]2CCCCC[C@]32O)cc1OC` (some centres undefined), in the assay filed under Cavia porcellus [3], the EC50 is 260 nM. Further, in assay [2], the Ratio is 0.68.

As to `CC(C)(C)NCC(O)COc1ccc2c(c1)[C@@H]1CCCC[C@H]21` (some centres undefined), the EC50 in the assay filed under Cavia porcellus [1] came out at 201 nM.

Regarding `CC(C)(C)NCC(O)COc1ccc2c(c1)[C@@H]1CCCCC[C@H]21` (some centres undefined), the EC50 in the assay filed under Cavia porcellus [3] was 1380 nM.

For the compound `CC(C)(C)NCC(O)COc1cccc2c1[C@]1(O)CCCC[C@H]21` (some centres undefined), the EC50 in the assay listed under Cavia porcellus [3] stood at 115 nM.

With `COc1ccc(CCNCC(O)COc2cccc3c2[C@]2(O)CCCCC[C@H]32)cc1OC` (some centres undefined), in the assay listed under Cavia porcellus [3], the EC50 turned out to be 7010 nM.

For `CC(C)NCC(O)COc1cccc2c1[C@@H]1CCCCC[C@]21O` (some centres undefined), the EC50 in the assay listed under Cavia porcellus [3] came to 1.3 nM. For the same compound, the Ratio in assay [2] was determined as 0.8.

For the compound `CC(C)NCC(O)COc1ccc2ccccc2c1` (centres undefined), in the assay listed under Cavia porcellus [3], the EC50 came to 55 nM.

Take `CC(C)NCC(O)COc1cccc2c1[C@]1(O)CCCCC[C@H]21` (some centres undefined): the EC50 in the assay listed under Cavia porcellus [3] worked out at 130 nM.

As to `CC(C)(C)NCC(O)COc1cccc2c1[C@]1(O)CCCCC[C@H]21` (some centres undefined), the EC50 in the assay listed under Cavia porcellus [3] worked out at 5.49 nM. Besides, the Ratio in assay [2] stood at 0.08.
